≈ marks a conversion by molar mass, not a printed value. Where only a bound is given, the exact number is not on record here.

Common to all, as to format: functional
In assay [1] the test system is Haemophilus influenzae. The assay is described as follows: Bactericidal activity against azithromycin-susceptible Haemophilus influenzae ATCC 49247 assessed as reduction in colony formation incubated in HTM broth medium for 20 to 24 hrs followed by 24 hrs subculturing in the medium without test compound.
Assay [2] has as its system Haemophilus influenzae. The assay is described as follows: Ratio of MBC to MIC for azithromycin-susceptible Haemophilus influenzae ATCC 49247.
Assay [3] concerns Streptococcus pyogenes. The assay is described as follows: Ratio of MBC to MIC for inducibly erythromycin resistant Streptococcus pyogenes 01-968 expressing i-ermA.
Assay [4] deals with Streptococcus pneumoniae. As to the kind of experiment: Antimicrobial activity against erythromycin-susceptible Streptococcus pneumoniae ATCC 49619 incubated in CAMHB medium for 20 to 24 hrs by two-fold microbroth dilution method. In general terms: Broth dilution looks for growth in wells or tubes with falling amounts of substance.
Assay [5] deals with Streptococcus pneumoniae. As to the kind of experiment: Ratio of MBC to MIC for mef-encoded erythromycin resistant Streptococcus pneumoniae PU09.
Assay [6] concerns Staphylococcus aureus. The assay is described as follows: Bactericidal activity against inducibly erythromycin-resistant and methicillin resistant Staphylococcus aureus PU32 expressing i-ermA assessed as reduction in colony formation incubated in CAMHB medium for 20 hrs followed by 24 hrs subculturing in the medium without test compound.
Assay [7] deals with Staphylococcus aureus. As to the kind of experiment: Antimicrobial activity against constitutively erythromycin resistant and methicillin resistant Staphylococcus aureus PU20 expressing c-ermC incubated in CAMHB medium for 20 hrs by two-fold microbroth dilution method. The following applies: PU20, 20 h. A digest of the protocol: (§1)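 Purified fresh Staphylococcus isolate at about 5×10^5 CFU/ml final in CAMHB, 35 °C for 20 h. Each run included ATCC strains and reference antibiotics as QC, plus an antibiotic-free growth control.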

Assay [8] has as its system Staphylococcus aureus. The assay is described as follows: Antimicrobial activity against inducibly erythromycin-resistant and methicillin resistant Staphylococcus aureus PU32 expressing i-ermA incubated in CAMHB medium for 20 hrs by two-fold microbroth dilution method. The following applies: PU32, 20 h. An outline of the steps: as §1
In assay [9] the test system is Streptococcus pneumoniae. The assay is described as follows: Antimicrobial activity against mef-encoded erythromycin resistant Streptococcus pneumoniae PU09 incubated in CAMHB medium for 20 to 24 hrs by two-fold microbroth dilution method.
Assay [10] deals with Haemophilus influenzae. As to the kind of experiment: Antimicrobial activity against azithromycin-susceptible Haemophilus influenzae ATCC 49247 incubated in HTM broth medium for 20 to 24 hrs by two-fold microbroth dilution method.
For assay [11], the system named is Streptococcus pneumoniae. As to the kind of experiment: Bactericidal activity against erythromycin-susceptible Streptococcus pneumoniae ATCC 49619 assessed as reduction in colony formation incubated in CAMHB medium for 20 to 24 hrs followed by 24 hrs subculturing in the medium without test compound.
The subject of assay [12] is Streptococcus pyogenes. As to the kind of experiment: Antimicrobial activity against inducibly erythromycin resistant Streptococcus pyogenes 01-968 expressing i-ermA incubated in CAMHB medium for 20 to 24 hrs by two-fold microbroth dilution method.
Assay [13] concerns Streptococcus pneumoniae. The assay is described as follows: Ratio of MBC to MIC for erythromycin-susceptible Streptococcus pneumoniae ATCC 49619.
Assay [14] concerns Streptococcus pneumoniae. As to the kind of experiment: Bactericidal activity against mef-encoded erythromycin resistant Streptococcus pneumoniae PU09 assessed as reduction in colony formation incubated in CAMHB medium for 20 to 24 hrs followed by 24 hrs subculturing in the medium without test compound.
In assay [15] the test system is Streptococcus pyogenes. The assay is described as follows: Bactericidal activity against inducibly erythromycin resistant Streptococcus pyogenes 01-968 expressing i-ermA assessed as reduction in colony formation incubated in CAMHB medium for 20 to 24 hrs followed by 24 hrs subculturing in the medium without test compound.
Assay [16] concerns Staphylococcus aureus. As to the kind of experiment: Bactericidal activity against constitutively erythromycin resistant and methicillin-resistant Staphylococcus aureus PU20 expressing c-ermC assessed as reduction in colony formation incubated in CAMHB medium for 20 hrs followed by 24 hrs subculturing in the medium without test compound.

On to `CC[C@H]1OC(=O)[C@H](C)[C@@H](OC(=O)CCNC/C=C/c2cccnc2)[C@H](C)[C@@H](O[C@@H]2O[C@H](C)C[C@H](N(C)C)[C@H]2O)[C@](C)(OC)C[C@@H](C)/C(=N\OC)[C@H](C)[C@H]2OC(=O)O[C@@]21C`, for which the MBC in assay [1] was 256 µg/mL (≈ 307 µM); in assay [6], above 256 µg/mL; in [11], 2 µg/mL (≈ 2.4 µM); in [14] it was 2 µg/mL (≈ 2.4 µM); in assay [15], above 64 µg/mL. Further, the Ratio is 1 in assay [2], above 8 in assay [3], 1 in assay [5] and 2 in assay [13]. Further, the MIC in assay [4] was 1 µg/mL (≈ 1.2 µM); in assay [7], above 256 µg/mL; in assay [8], 128 µg/mL (≈ 154 µM); in assay [9], 2 µg/mL (≈ 2.4 µM); in assay [10], 256 µg/mL (≈ 307 µM); in assay [12] it was 8 µg/mL (≈ 9.6 µM).
Regarding `CC[C@H]1OC(=O)[C@H](C)[C@@H](OC(=O)CCNCCCc2ccc3c(c2)c(=O)c(C(=O)O)cn3C2CC2)[C@H](C)[C@@H](O[C@@H]2O[C@H](C)C[C@H](N(C)C)[C@H]2O)[C@](C)(OC)C[C@@H](C)/C(=N\OC)[C@H](C)[C@H]2OC(=O)O[C@@]21C`, the MBC is 256 µg/mL (≈ 260 µM) in assay [1]; above 256 µg/mL in assay [16]; above 256 µg/mL in assay [6]; 1 µg/mL (≈ 1.02 µM) in [11]; 4 µg/mL (≈ 4.06 µM) in assay [14]; 32 µg/mL (≈ 32.5 µM) in [15]. Moreover, the Ratio is 2 in assay [2], 1 in assay [3], 1 in assay [5] and 2 in [13]. The MIC in assay [4] is 0.5 µg/mL (≈ 0.508 µM); in assay [7], 128 µg/mL (≈ 130 µM); in assay [8], 128 µg/mL (≈ 130 µM); in assay [9], 4 µg/mL (≈ 4.06 µM); in assay [10], 128 µg/mL (≈ 130 µM); in assay [12] it was 32 µg/mL (≈ 32.5 µM).
In the case of `CC[C@H]1OC(=O)[C@H](C)[C@@H](OC(=O)NCCCc2cncc(N)c2)[C@H](C)[C@@H](O[C@@H]2O[C@H](C)C[C@H](N(C)C)[C@H]2O)[C@](C)(OC)C[C@@H](C)/C(=N\OC)[C@H](C)[C@H]2OC(=O)O[C@@]21C`, the MBC in [1] was 256 µg/mL (≈ 311 µM); in [11], 0.5 µg/mL (≈ 0.608 µM); in [14], 8 µg/mL (≈ 9.73 µM). For the same compound, the Ratio in assay [2] is reported as 1; in assay [13], 2. The values for the MIC in assay [4], in [9] and in assay [10] were 0.25 µg/mL (≈ 0.304 µM), 4 µg/mL (≈ 4.87 µM) and 256 µg/mL (≈ 311 µM), respectively.
On to `CC[C@H]1OC(=O)[C@H](C)[C@@H](OC(=O)CCNCCNc2cc3c(=O)c(C(=O)O)cn(C4CC4)c3cc2Cl)[C@H](C)[C@@H](O[C@@H]2O[C@H](C)C[C@H](N(C)C)[C@H]2O)[C@](C)(OC)C[C@@H](C)/C(=N\OC)[C@H](C)[C@H]2OC(=O)O[C@@]21C`, for which the MBC was 128 µg/mL (≈ 125 µM) in assay [1]; above 256 µg/mL in assay [6]; 4 µg/mL (≈ 3.92 µM) in assay [11]; 8 µg/mL (≈ 7.84 µM) in [14]; 32 µg/mL (≈ 31.4 µM) in [15]. The Ratio in assay [2] amounted to 1; in [3], 2; in [5], 1; in assay [13], 2. Besides, the MIC in assay [4] was 2 µg/mL (≈ 1.96 µM); in [7] it was above 256 µg/mL; in assay [8], 256 µg/mL (≈ 251 µM); in assay [9] it was 8 µg/mL (≈ 7.84 µM); in [10], 128 µg/mL (≈ 125 µM); in assay [12], 16 µg/mL (≈ 15.7 µM).

These data come from ChEMBL document CHEMBL4346684, “Synthesis and structure-bactericidal activity relationships of non-ketolides: 9-Oxime clarithromycin 11,12-cyclic carbonate featured with three-to eight-atom-length spacers at 3-OH” (Eur J Med Chem, 2019).
